An excerpt weighted towards active compounds, which were near 3.7% of everything screened.
KCC2 mod = modulates chloride dependent transport by human KCC2. Q9H2X9. KCC2 cells, thallium flux FluoZin-2 fluorescence. B-score of Tl+ flux slope (higher = more flux/activation; lower = inhibition) at 10 µM. hit rate 2.2% among 190,000. AID 1456;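 active means thallium flux slope and its plate-corrected score both differing from the plate sample mean at a set confidence after two filtering rounds, in either direction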;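 further: slope of fluorescence scaled to starting intensity during 10 to 20 s after thallium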
Mdm2 ligase inh = Mdm2 E3 ligase (human) inhibition; Q00987; cell-based MDM2 ubiquitination luciferase reporter, 2 h; 0 = plate control, 100 = twice control, blank-subtracted; signal enhancement, % at 5 µM; hit rate 0.11% among 210,000;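 active means signal enhancement of 30% or more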;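 further: luminescence tracks abundance of the self-degrading MDM2-luciferase fusion protein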
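Material: stable MDM2–luciferase fusion reporter cells / Quantity: 2000 cells/well / Dosing: single 5 µM compound dose, 0.2% final DMSO / Buffer or medium: DMEM / Schedule: 4 h cell settling then 2 h compound exposure, 37 °C / Detection: luminescence with SteadyLite reagent, 15 min at room temperature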
PKD1 inh = inhibitors of human PKD1 kinase; PKD1 kinase fluorescence polarization assay; inhibition, % (no concentration beside the values); hit rate 0.056% among 200,000; in the data active means inhibition above about 50%
Arbovirus anti = antivirals against arbovirus infection; inhibition, % at 10 µM; hit rate 0.37% among 200,000; AID 1251; arbovirus infection cell-based antiviral screen; in the data active means inhibition above about 30%
ROMK primary = modulates human ROMK potassium channel activity; Tet-inducible ROMK, thallium flux fluorescence; actives lie on both sides; hit rate 2% among 130,000; B-score at 10 µM; AID 1918; P48048;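 active means signal ratio slope over the read window, or its plate-corrected B-score, at least 3 SD from the plate mean, either direction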;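 further: B-score of the F/F0 ratio slope over 7 to 12 s after thallium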
m-calpain inh = calpain II (pig) inhibition. hit rate 0.37% among 220,000. purified calpain II, fluorogenic peptide substrate, 30 min. inhibition, % at 16 µM;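 active means inhibition above about 50%, limit read from the data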
ROMK retest = retested hit modulating human ROMK potassium channel | shares compounds with ROMK primary | ROMK thallium flux, fluorescence ratio; stronger effect = lower value | normalized thallium flux (F/F0 slope) at 10 µM | hit rate 54% among 3,000;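 active means Flux at 10 µM at least 3 SD below or above vehicle control mean in one or both replicates; inconclusive means no clear call, values can overlap the other calls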
Starred values were filed as active, the others as inactive; i = inactive; ? = inconclusive; . = no result given.

SMILES	KCC2 mod	Mdm2 ligase inh	PKD1 inh	Arbovirus anti	ROMK primary	m-calpain inh	ROMK retest
CCN1CCCC1CNC(=O)c1ccc(N2CCOCC2)c(NS(=O)(=O)c2ccc(OC)cc2)c1 (stereo unspecified)	0.0032	-8	7	-1	-0.29	-25	.
N#Cc1cccc(NCC(=O)Nc2ccc3c(c2)OCCO3)c1	-1	-24	-7	9	-0.58	-12	.
CCOC(=O)C1(Cc2ccccc2)CCN(Cc2cn[nH]c2-c2ccccc2)CC1	-0.026	-5	-6	4	-2.5*	27	0.056*
CC(C)(C)C1=CC(=O)C(=O)C(C(C)(C)C)=C1	0.069	26	-9	6	-2.3*	-20	0.058*
Clc1ccc2nc(SCc3nnc(-c4ccccc4)o3)[nH]c2c1	.	-3	-4	2	-3.4*	-4	0.055*
Cc1c(Cl)cccc1NC(=O)CSC(N)=O	3	-1	-6	8	-2.6*	16	0.075
CC1=Nc2ccccc2/C1=C\c1sc(Nc2ccc(C)cc2)nc1O	-1	7	-4	-2	2*	-55	0.095
COc1ccccc1/C=[N+](\[O-])C1SC(=S)N(C)C1(C)C (stereo unspecified)	-0.05	-12	.	.	0.75	-3	.
Cn1cccc1/C=C1\CC(C(C)(C)C)C/C(=C\c2cccn2C)C1=O (stereo unspecified)	i	-5	-11	-33	-3.6*	-22	0.04*
Cc1ccccc1C(=O)Nc1ccc(-c2nnc(SC(C)C(=O)O)n2C)cc1 (stereo unspecified)	-0.42	-4	.	.	.	16	0.079
N#CC1=C(N)C(C#N)(C#N)[C@H](c2c(F)cccc2F)[C@H]2CC3(CC=C12)OCCO3	-0.21	14	8	-11	-3.6*	1	0.053*
S=C(Nc1ccccc1)Nc1nc2ccccc2n1CCOc1ccc(Cl)cc1	3.1	-11	4	-27	.	0	.
Cc1ccc(C(=O)N2CCc3ccccc32)o1	-2.1	-13	-5	-6	-0.51	4	.
O=C(NCc1n[nH]c(=S)n1-c1ccc(F)cc1)c1ccc(S(=O)(=O)N2CCCC2)cc1	-0.033	10	1	4	1.3*	1	0.086
Cc1ccc(C(=O)N/C(=C\c2ccc(-c3ccc([N+](=O)[O-])cc3)o2)C(=O)NC2CCS(=O)(=O)C2)cc1 (stereo unspecified)	-0.67	-12	-9	-3	.	-59	0.047*
O=C(Nc1ccc2oc(-c3ccncc3)nc2c1)c1cccs1	.	-3	-6	-1	.	-216	0.08
O=C1/C(=C\c2ccc(O)c(O)c2)C(c2ccccc2)=NN1c1ccccc1	-0.62	-7	9	-35	-3.9*	-13	?
CC(c1ccccc1)N1C(=O)CC(Sc2ncccc2C(=O)O)C1=O (stereo unspecified)	0.05	5	-2	3	0.9*	26	0.087
Cc1ccc(S(=O)(=O)N2CCSC2=Nc2ccccc2)cc1	-1.7	.	.	.	.	-2	.
O=C(Cn1ncc(Cl)c(Cl)c1=O)c1ccc(Cl)cc1	-1.4	1	-11	-36	.	-14	.
C/C(O)=C(\N=Nc1cc(C)ccc1O)C(N)=O	0.3	4	-3	-5	.	-24	.
CCc1ccc(-c2cc(C(=O)N/N=C/c3ccco3)[nH]n2)cc1	0.18	-8	-2	-11	-3.2*	9	0.063*
Nc1nc(NCCCN2CCOCC2)nc(Nc2cccc(Cl)c2)c1[N+](=O)[O-]	-0.42	-3	.	.	.	-10	.
CCOC(=O)c1ccccc1-c1cn2cc(Cl)ccc2n1	-0.99	0	-2	-8	0.062	10	.
CCN(CC)c1ccc(/C=N/NC(=O)c2cnccn2)cc1	0.57	-13	1	-9	3.7*	5	0.1*
COc1cccc(/C=N/n2c(SC)nnc2-c2ccccc2)c1O	.	-6	-8	-1	3.6*	-30	0.081
Cc1noc(C)c1S(=O)(=O)Nc1ccc(C(=O)NC2CCCCC2C)cc1 (stereo unspecified)	1.2	-4	-2	-2	.	12	.
COC(=O)C1=C(C)NC(C)=C(C(=O)OCCN(C)Cc2ccccc2)C1c1cccc([N+](=O)[O-])c1 (stereo unspecified)	-1.1	.	-7	-43	.	36	.
O=C(CN(c1ccc(F)cc1)S(=O)(=O)c1ccc2c(c1)OCCO2)NCc1ccncc1	-0.41	-16	-10	1	.	18	.
